Test results from paper PMC2937276 (Molecular cancer therapeutics, 2010).
Where two headings read alike, the source gives them in different places.

Columns and labels:
GBM culture GBM-1 = assay: XTT cell proliferation assay; type: cell-based, Mouse; conditions: Mus musculus, GBM1, 36 h
Method in brief: (§1)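 Primary human or mouse GBM cultures (DMEM, 10% FBS) were seeded at 5000 cells per 96-well well. Cells were cultured with test compound or vehicle for 36 h. Proliferation was read by XTT assay in quadruplicate. IC50 came from nonlinear-regression curve fitting.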

GBM culture 46 = assay: XTT cell proliferation assay; type: cell-based, Mouse; conditions: Mus musculus, 36 h
Method in brief: as §1

GBM culture 103 = assay: XTT cell proliferation assay; type: cell-based, Mouse; conditions: Mus musculus, 36 h
Method in brief: as §1

[1] = tested on: primary astrocytes cultures; assay: Cell counting, growth of primary astrocytes under drug; type: cell-based, Mouse; conditions: increasing concentrations for 24 hours; 250 nM over time
Method in brief: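 Primary mouse astrocyte cultures were grown with rising compound concentrations for 24 h, then counted. A second set was exposed to 250 nM for the indicated times before viable-cell counts. Counts are expressed as % of untreated cells. Values are means of triplicates with SD; t-test.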

GBM culture 2414 = assay: XTT cell proliferation assay; type: cell-based, Mouse; conditions: Mus musculus, 36 h
Method in brief: as §1

[2] = type: in vivo, CD-1 mice; conditions: for Kp: brain and plasma
GBM culture 2415 = assay: XTT cell proliferation assay; type: cell-based, Mouse; conditions: Mus musculus, 36 h
Method in brief: as §1

[3] = tested on: Hsp90 client proteins EGFR, Akt, Cdk4 and CyclinD1; assay: Immunoblot analysis of Hsp90 client proteins in human GBM cultures; type: cell-based; conditions: human primary GBM culture cells; 250 nM, 24 hours
Method in brief: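 Human primary GBM cultures in DMEM with 10% FBS, given 250 nM test compound or vehicle for 24 h. Lysed in RIPA with 5 mM Na3VO4 and protease inhibitors. Equal protein (40 µg) resolved by SDS-PAGE, transferred to PVDF, blocked in TBS-T with 1% BSA and 5% milk. Primary antibodies overnight at 4°C, secondary 1:10000 for 1 h at room temperature, ECL.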

[4] = tested on: EGFRvIII-driven GBM tumors; assay: Treatment of mice bearing GBM tumors; type: in vivo
Method in brief: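 Adult (≥3 months) conditional EGFR*/Cdkn2a/Pten/CAG-luc mice under ketamine/xylazine received 250 nL adeno-CMV-Cre stereotaxically into the brain. Tumours were followed by luciferin (225 mg/kg IP) bioluminescence and randomised at the signal threshold. Dosing: 100 mg/kg IP in DMA/Tween 20/Cremophor/saline vehicle, or vehicle alone, thrice weekly ×2 weeks, then twice weekly for >100 days. At 180 days, survivors were perfused with PFA; coronal paraffin sections were H&E-stained. N=5 control, N=4 treated.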

GBM culture GBM6 = assay: XTT cell proliferation assay; type: cell-based, Human; conditions: Homo sapiens, GBM6, 36 h
Method in brief: as §1

GBM culture 2736 = assay: XTT cell proliferation assay; type: cell-based, Mouse; conditions: Mus musculus, 36 h
Method in brief: as §1

GBM culture 41 = assay: XTT cell proliferation assay; type: cell-based, Mouse; conditions: Mus musculus, 36 h
Method in brief: as §1

[5] = Hepatotoxicity and toxicity on exposure in mice; type: in vivo
GBM culture GBM12 = assay: XTT cell proliferation assay; type: cell-based, Human; conditions: Homo sapiens, 36 h
Method in brief: as §1

GBM culture GBM39 = assay: XTT cell proliferation assay; type: cell-based, Human; conditions: Homo sapiens, GBM39, 36 h
Method in brief: as §1

GBM culture GBM-2 = assay: XTT cell proliferation assay; type: cell-based, Mouse; conditions: Mus musculus, GBM2, 36 h
Method in brief: as §1

GBM culture GBM8 = assay: XTT cell proliferation assay; type: cell-based, Human; conditions: Homo sapiens, 36 h
Method in brief: as §1

GBM culture 42 = assay: XTT cell proliferation assay; type: cell-based, Mouse; conditions: Mus musculus, 36 h
Method in brief: as §1

GBM culture 102 = assay: XTT cell proliferation assay; type: cell-based, Mouse; conditions: Mus musculus, 36 h
Method in brief: as §1

[6] = tested on: EGFR-driven mouse GBM tumor primary cell cultures (GBM-1 & -2); assay: Cell counting, growth of GBM cell cultures under drug; type: cell-based; conditions: increasing concentrations for 24 hours; 250 nM over time
Method in brief: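 Mouse primary GBM cultures (GBM-1: wild-type plus vIII EGFR; GBM-2: EGFRvIII), alongside primary mouse astrocytes, kept in DMEM with 10% FBS. Cells exposed to increasing test-compound concentrations for 24 h, or to 250 nM for varying times. Viable cells counted and expressed as percent of untreated cells. Mean of triplicates with S.D.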

GBM culture GBM22 = assay: XTT cell proliferation assay; type: cell-based, Human; conditions: Homo sapiens, 36 h
Method in brief: as §1

GBM cells = assay: Apoptosis analysis; type: cell-based, Mouse; conditions: 250 nM
Method in brief: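 Two apoptosis read-outs on primary mouse GBM cultures (DMEM, 10% FBS), each with 250 nM compound for the indicated times. Pyknotic nuclei: 10,000 cells per chamber-slide well, fixed in fresh 4% PFA for 15 min, Hoechst 33258 at 5 µg/ml for 5 min. Nuclei were scored by fluorescence microscopy as % pyknotic over total across three areas. Cleaved caspase-3: western blot. Mean of three independent experiments ± SD.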

GBM culture 69 = assay: XTT cell proliferation assay; type: cell-based, Mouse; conditions: Mus musculus, 36 h
Method in brief: as §1

[7] = Brain concentrations of HSP90 inhibitors after a single i.p. injection; conditions: NCR-Nude, mouse, intraperitoneal
GBM culture GBM43 = assay: XTT cell proliferation assay; type: cell-based, Human; conditions: Homo sapiens, 36 h
Method in brief: as §1

GBM culture GBM59 = assay: XTT cell proliferation assay; type: cell-based, Human; conditions: Homo sapiens, 36 h
Method in brief: as §1

[8] = tested on: Hsp90 client proteins EGFR, Akt, Cdk4 and Cyclin D1; assay: Immunoblot analysis of Hsp90 client proteins in mouse GBM cultures; type: cell-based
Method in brief: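 Mouse GBM-1 and GBM-2 cultures and primary astrocytes treated with 250 nM test compound for varying times, or for 24 h against vehicle. RIPA lysates with 5 mM Na3VO4 and protease inhibitors. 40 µg resolved by SDS-PAGE onto PVDF, blocked in TBS-T/BSA/milk. Primary antibodies overnight at 4°C, secondary 1:10000 for 1 h at room temperature, ECL detection. Dynamin as control.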

GBM culture GBM15 = assay: XTT cell proliferation assay; type: cell-based, Human; conditions: Homo sapiens, 36 h
Method in brief: as §1

GBM culture 2231 = assay: XTT cell proliferation assay; type: cell-based, Mouse; conditions: Mus musculus, 36 h
Method in brief: as §1

GBM culture 2000 = assay: XTT cell proliferation assay; type: cell-based, Mouse; conditions: Mus musculus, 36 h
Method in brief: as §1

GBM culture 2227 = assay: XTT cell proliferation assay; type: cell-based, Mouse; conditions: Mus musculus, 36 h
Method in brief: as §1

[9] = male, CD-1, mouse, brain, iv, 25 mg/kg
[10] = male, CD-1, mouse, brain, iv, 70 mg/kg
[11] = male, CD-1, mouse, plasma, iv, 25 mg/kg
[12] = male, CD-1, mouse, plasma, iv, 70 mg/kg
[13] = repeat dose, 25 mg/kg i.v. every other day

O=C1OCC/C=C/CC/C=C/C(=N/OCC(=O)N2CCCCC2)Cc2c(Cl)c(O)cc(O)c21 [NXD30001]
IC50 (GBM culture GBM-1): 78.3 ± 8.3 nM
IC50 (GBM culture 46): 54.3 ± 12.5 nM
IC50 (GBM culture 103): 576 ± 14.8 nM
inhibition of astrocyte growth [1]: but not of astrocytes
IC50 (GBM culture 2414): 31.7 ± 4.9 nM
AUC(0-t) ([2]; brain, repeated i.v. injections 25 mg/kg every other day, 7 doses): 940 ng·h/g
AUC(0-t) ([2]; brain, single i.v. injection 70 mg/kg): 1073 ng·h/g
Kp ([2]; male, CD-1, mouse, iv, 25 mg/kg): 0.135
Kp ([2]; male, CD-1, mouse, iv, 70 mg/kg): 0.201
Cmax [2, 9]: 210 ng/g
Tmax [2, 9]: 0.25 h
half-life [2, 9]: 8.99 h
Cmax [2, 10]: 223 ng/g
Tmax [2, 10]: 0.5 h
half-life [2, 10]: 4.07 h
AUC(0-t) [2, 11]: 6960 ng·h/mL
C0 at 0.5 h [2, 11]: 4530 ng/mL
Vd [2, 11]: 27.9 L/kg
clearance [2, 11]: 59.8 mL/min/kg
half-life [2, 11]: 5.4 h
AUC(0-t) [2, 12]: 5350 ng·h/mL
C0 [2, 12]: 2140 ng/mL
Vd [2, 12]: 51.5 L/kg
clearance [2, 12]: 217 mL/min/kg
half-life [2, 12]: 2.74 h
concentration detected in brain prior to the last dose [2, 13]: less than 10 ng/g
concentration detected in plasma prior to the last dose [2, 13]: less than 10 ng/mL
IC50 (GBM culture 2415): 251 ± 57.7 nM
Hsp90 client protein levels (western blot) [3]: deplete the Hsp90 client proteins EGFR, Akt, Cdk4 and CyclinD1
effect on survival (Kaplan-Meier) ([4]; 100 mg/kg i.p. thrice weekly (X2) then twice weekly, versus vehicle): statistically significant prolongation in survival
survival of treated animals ([4]; half of the treated animals, 100 mg/kg i.p. thrice weekly (X2) then twice weekly, N=4 treated): > 180 days
histological analysis of H&E stained brain sections of surviving animals ([4]; surviving treated animals, after 180 days): few remaining tumor cell clusters
IC50 (GBM culture GBM6): 1220 ± 35.1 nM
IC50 (GBM culture 2736): 77.6 ± 2.8 nM
IC50 (GBM culture 41): 80.2 ± 5.9 nM
toxicity observed in the treated animals ([5]; GBM-bearing mice treated with 100 mg/kg i.p.): absence of toxicity
hepatotoxicity ([5]; short and long term exposure in mice, data not shown and ref 13): does not result in hepatotoxicity
IC50 (GBM culture GBM12): 2330 ± 60 nM
IC50 (GBM culture GBM39): 111.6 ± 1 nM
IC50 (GBM culture GBM-2): 111 ± 9.4 nM
IC50 (GBM culture GBM8): 5690 ± 450 nM
IC50 (GBM culture 42): 73.8 ± 0.7 nM
IC50 (GBM culture 102): 360 ± 21.6 nM
inhibition of GBM cell growth [6]: dose and time dependent inhibition of GBM cell growth
IC50 (GBM culture GBM22): 5260 ± 152 nM
cleaved-caspase 3 (western blot) (GBM cells): appearance of cleaved-caspase 3
increase in apoptosis level (pyknotic nucleated cells) (GBM cells): 10 fold
IC50 (GBM culture 69): 73.4 ± 2.5 nM
concentration at 6 h ([7]; 100 mg/kg): 676 ng/g
concentration at 12 h ([7]; 100 mg/kg): 823 ng/g
concentration at 24 h ([7]; 100 mg/kg): 271 ng/g
concentration at 48 h ([7]; 100 mg/kg): 10.7 ng/g
concentration at 6 h ([7]; 150 mg/kg): 1440 ng/g
concentration at 12 h ([7]; 150 mg/kg): 3420 ng/g
concentration at 24 h ([7]; 150 mg/kg): 900 ng/g
concentration at 48 h ([7]; 150 mg/kg): 116 ng/g
IC50 (GBM culture GBM43): 86.3 ± 0.2 nM
IC50 (GBM culture GBM59): 232 ± 13.2 nM
Hsp90 client protein levels (western blot) ([8]; GBM-1 & -2 cultures, 250 nM for the indicated times): degradation of the Hsp90 client proteins EGFR, Akt, Cdk4 and Cyclin D1
Hsp90 client protein levels (western blot) ([8]; mouse primary GBM culture cells, 250 nM, 24 hours): deplete the Hsp90 client proteins EGFR, Akt, Cdk4 and CyclinD1
IC50 (GBM culture GBM15): 60.7 ± 0.5 nM
IC50 (GBM culture 2231): 146 ± 3.7 nM
IC50 (GBM culture 2000): 115 ± 9.4 nM
IC50 (GBM culture 2227): 134 ± 7.7 nM
